Assay results published in ChEMBL document CHEMBL2203183, “Synthesis of N-phenyl-N-(3-(piperidin-1-yl)propyl)benzofuran-2-carboxamides as new selective ligands for sigma receptors” (Bioorg Med Chem, 2012).

Columns and labels:
[1] = molecular target: T1, Alpha-2A adrenergic receptor (Homo sapiens) (UniProt P08913); test: Displacement of [3H]clonidine from alpha2A adrenergic receptor at 10 uM after 40 mins by scintillation counting analysis
T1 sequence (whole entry): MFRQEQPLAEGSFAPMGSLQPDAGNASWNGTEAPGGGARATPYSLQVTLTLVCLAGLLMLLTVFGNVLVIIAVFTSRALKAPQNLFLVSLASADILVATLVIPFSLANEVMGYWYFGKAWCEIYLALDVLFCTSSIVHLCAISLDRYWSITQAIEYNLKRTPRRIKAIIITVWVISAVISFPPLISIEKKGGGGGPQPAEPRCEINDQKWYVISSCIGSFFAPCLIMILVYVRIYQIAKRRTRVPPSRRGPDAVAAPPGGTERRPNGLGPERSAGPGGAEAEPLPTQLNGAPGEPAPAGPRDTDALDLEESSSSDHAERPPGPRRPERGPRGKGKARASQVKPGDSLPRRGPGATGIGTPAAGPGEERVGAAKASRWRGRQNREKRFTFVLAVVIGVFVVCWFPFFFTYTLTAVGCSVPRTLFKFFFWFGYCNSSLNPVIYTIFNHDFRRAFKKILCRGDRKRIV

[2] = molecular target: 5-hydroxytryptamine receptor 2B (Homo sapiens) (UniProt P41595); test: Displacement of [3H]LSD from human recombinant 5-HT2B receptor at 10 uM after 1.5 hrs by scintillation counting analysis
Sequence of 5-hydroxytryptamine receptor 2B (Homo sapiens) (P41595 whole entry): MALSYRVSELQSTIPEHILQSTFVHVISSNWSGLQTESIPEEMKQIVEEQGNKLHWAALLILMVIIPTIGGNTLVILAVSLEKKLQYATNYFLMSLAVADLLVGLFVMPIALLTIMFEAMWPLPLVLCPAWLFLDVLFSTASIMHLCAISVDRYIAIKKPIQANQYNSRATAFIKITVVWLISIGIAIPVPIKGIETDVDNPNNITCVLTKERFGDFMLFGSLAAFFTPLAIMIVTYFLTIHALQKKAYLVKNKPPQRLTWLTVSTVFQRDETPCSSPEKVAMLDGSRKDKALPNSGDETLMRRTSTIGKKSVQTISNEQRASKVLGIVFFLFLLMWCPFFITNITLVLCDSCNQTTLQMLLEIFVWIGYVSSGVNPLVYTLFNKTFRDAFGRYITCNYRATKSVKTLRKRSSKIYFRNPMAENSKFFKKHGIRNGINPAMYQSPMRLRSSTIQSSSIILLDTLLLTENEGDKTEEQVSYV
Summary of the method: (§1)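 NIMH-PDSP primary screen using membranes from transiently or stably transfected cell lines (e.g., HEK293, COS, CHO, NIH3T3). Compound at 10 μM final. Reference compounds: chlorpromazine (5-HT2A), methysergide (5-HT2B), LY278584 (5-HT3), oxymetazoline (α2A), prazosin (α2C), atropine (M4). Mean % inhibition of radioligand specific binding, N = 4.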

[3] = molecular target: T2, Alpha-2C adrenergic receptor (Homo sapiens) (UniProt P18825); test: Displacement of [3H]clonidine from alpha2C adrenergic receptor at 10 uM after 40 mins by scintillation counting analysis; summary of the method: as §1
T2 sequence (whole entry): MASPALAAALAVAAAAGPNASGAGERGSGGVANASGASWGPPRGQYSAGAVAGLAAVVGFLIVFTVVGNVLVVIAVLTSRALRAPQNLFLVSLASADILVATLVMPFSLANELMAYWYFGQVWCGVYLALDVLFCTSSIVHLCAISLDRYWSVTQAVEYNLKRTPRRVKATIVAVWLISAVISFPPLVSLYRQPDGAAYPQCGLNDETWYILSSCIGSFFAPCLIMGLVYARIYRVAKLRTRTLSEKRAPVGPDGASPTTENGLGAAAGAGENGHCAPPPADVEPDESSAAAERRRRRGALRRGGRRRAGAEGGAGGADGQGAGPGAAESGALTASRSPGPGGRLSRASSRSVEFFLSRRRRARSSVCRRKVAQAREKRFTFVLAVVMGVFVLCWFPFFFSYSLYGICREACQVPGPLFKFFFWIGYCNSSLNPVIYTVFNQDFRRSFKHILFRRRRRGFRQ

[4] = molecular target: T3, 5-hydroxytryptamine receptor 3A (Homo sapiens) (UniProt P46098); test: Displacement of [3H]LY278584 from human recombinant 5-HT3 receptor at 10 uM after 1.5 hrs by scintillation counting analysis; summary of the method: as §1
T3 sequence (whole entry): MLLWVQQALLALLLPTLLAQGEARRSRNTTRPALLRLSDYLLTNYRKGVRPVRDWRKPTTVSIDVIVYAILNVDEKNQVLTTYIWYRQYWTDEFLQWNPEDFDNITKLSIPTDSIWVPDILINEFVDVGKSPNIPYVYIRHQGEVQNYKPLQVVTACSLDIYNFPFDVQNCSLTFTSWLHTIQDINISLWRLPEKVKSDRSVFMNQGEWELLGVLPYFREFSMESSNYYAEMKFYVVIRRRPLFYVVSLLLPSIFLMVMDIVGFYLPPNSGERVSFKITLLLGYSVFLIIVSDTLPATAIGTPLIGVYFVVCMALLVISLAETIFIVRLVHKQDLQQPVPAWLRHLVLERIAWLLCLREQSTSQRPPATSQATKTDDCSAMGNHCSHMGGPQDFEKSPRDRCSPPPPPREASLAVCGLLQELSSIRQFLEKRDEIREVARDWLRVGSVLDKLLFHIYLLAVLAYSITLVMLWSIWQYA

[5] = molecular target: T4, Muscarinic acetylcholine receptor M4 (Homo sapiens) (UniProt P08173); test: Displacement of [3H]QNB from human recombinant M4 receptor at 10 uM after 1.5 hrs by scintillation counting analysis; summary of the method: as §1
T4 sequence (whole entry): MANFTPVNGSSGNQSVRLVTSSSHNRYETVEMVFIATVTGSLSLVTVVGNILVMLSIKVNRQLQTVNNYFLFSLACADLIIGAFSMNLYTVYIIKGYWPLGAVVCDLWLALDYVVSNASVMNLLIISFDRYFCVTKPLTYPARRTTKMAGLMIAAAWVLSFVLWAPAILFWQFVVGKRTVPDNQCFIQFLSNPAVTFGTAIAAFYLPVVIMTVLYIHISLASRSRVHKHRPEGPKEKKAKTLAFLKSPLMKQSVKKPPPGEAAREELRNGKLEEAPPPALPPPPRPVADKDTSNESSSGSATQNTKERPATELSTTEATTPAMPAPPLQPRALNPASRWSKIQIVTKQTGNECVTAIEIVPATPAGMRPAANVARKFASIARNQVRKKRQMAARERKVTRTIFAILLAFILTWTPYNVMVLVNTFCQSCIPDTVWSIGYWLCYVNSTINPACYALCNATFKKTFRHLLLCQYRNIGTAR

PC-12 = test: Displacement of [3H]DTG from sigma 2 receptor in rat PC12 cell membrane at 10 uM after 2 hrs by scintillation counting; type: cell membranes
[6] = molecular target: 5-hydroxytryptamine receptor 2A (Homo sapiens) (UniProt P28223); test: Displacement of [3H]ketanserin from human recombinant 5-HT2A receptor at 10 uM after 1.5 hrs by scintillation counting analysis; summary of the method: as §1
Sequence of 5-hydroxytryptamine receptor 2A (Homo sapiens) (P28223 whole entry): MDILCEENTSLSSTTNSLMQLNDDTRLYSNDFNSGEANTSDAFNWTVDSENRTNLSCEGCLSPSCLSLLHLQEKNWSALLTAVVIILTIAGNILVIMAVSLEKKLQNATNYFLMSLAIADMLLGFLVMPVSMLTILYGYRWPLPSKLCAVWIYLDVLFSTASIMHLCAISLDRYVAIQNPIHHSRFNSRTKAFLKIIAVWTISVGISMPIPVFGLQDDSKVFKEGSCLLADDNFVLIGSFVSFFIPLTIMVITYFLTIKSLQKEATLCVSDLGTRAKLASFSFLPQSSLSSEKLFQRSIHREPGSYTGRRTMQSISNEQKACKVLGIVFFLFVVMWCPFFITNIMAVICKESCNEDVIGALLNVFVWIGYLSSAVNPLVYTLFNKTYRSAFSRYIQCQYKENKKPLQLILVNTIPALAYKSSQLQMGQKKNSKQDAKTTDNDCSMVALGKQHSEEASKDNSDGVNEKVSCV

[7] = Displacement of [3H]DTG from sigma 2 receptor in rat PC12 cell membrane after 2 hrs by scintillation counting; type: cell membranes; settings: pc-12
[8] = molecular target: Sigma non-opioid intracellular receptor 1 (Rattus norvegicus) (UniProt Q9R0C9); test: Displacement of [3H](+)-pentazocine from sigma 1 receptor in rat brain membrane at 10 uM after 2.5 hrs by scintillation counting; type: cell membranes
Sequence of Sigma non-opioid intracellular receptor 1 (Rattus norvegicus) (Q9R0C9 whole entry): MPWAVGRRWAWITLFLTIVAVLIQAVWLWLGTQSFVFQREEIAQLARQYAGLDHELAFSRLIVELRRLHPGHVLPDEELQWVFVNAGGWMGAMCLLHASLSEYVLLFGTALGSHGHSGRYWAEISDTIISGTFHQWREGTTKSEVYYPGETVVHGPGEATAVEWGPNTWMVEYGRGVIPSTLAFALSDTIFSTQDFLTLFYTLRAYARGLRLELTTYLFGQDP

[9] = molecular target: D(3) dopamine receptor (Homo sapiens) (UniProt P35462); test: Displacement of [3H]N-methylspiperone from dopamine D3 receptor at 10 uM after 1.5 hrs by scintillation counting analysis
Sequence of D(3) dopamine receptor (Homo sapiens) (P35462 whole entry): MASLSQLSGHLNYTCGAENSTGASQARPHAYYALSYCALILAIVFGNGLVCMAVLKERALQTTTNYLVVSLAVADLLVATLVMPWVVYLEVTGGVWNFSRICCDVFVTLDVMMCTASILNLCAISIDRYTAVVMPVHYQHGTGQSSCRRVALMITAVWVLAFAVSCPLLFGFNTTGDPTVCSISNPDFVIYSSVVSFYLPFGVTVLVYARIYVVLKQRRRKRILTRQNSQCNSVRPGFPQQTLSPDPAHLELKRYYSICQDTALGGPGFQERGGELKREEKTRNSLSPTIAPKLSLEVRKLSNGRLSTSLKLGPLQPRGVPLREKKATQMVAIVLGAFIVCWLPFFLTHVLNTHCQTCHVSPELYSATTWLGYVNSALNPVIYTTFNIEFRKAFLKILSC

[10] = molecular target: T5, Muscarinic acetylcholine receptor M4 (Homo sapiens, UniProt P08173); test: Displacement of [3H]QNB from human recombinant M4 receptor after 1.5 hrs by scintillation counting analysis
T5 sequence (P08173 whole entry): T4 sequence (whole entry)
Summary of the method: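 Membranes from transiently or stably transfected cell lines, run through the NIMH-PDSP program. [3H]QNB was the radioligand and atropine the reference. […] Competition curves were fitted to a three-parameter logistic to give IC50, converted to Ki by Cheng-Prusoff.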

Structure (SMILES) | inhibition [1] | inhibition [2] | inhibition [3] | inhibition [4] | inhibition [5] | inhibition (PC-12) | inhibition [6] | Ki [7] | inhibition [8] | inhibition [9] | Ki [10]
Cc1c(C(=O)N(CCCN2CCCCC2)c2ccccc2)oc2ccccc12 | 77.7% | 69.2% | 61.9% | 2.9% | 43.1% | 93.5% | 18.1% | 16 nM |  |  | 
COc1ccc2c(C)c(C(=O)N(CCCN3CCCCC3)c3ccccc3)oc2c1 |  | 93.9% | 49% | 7.3% | 68.4% | 88.5% | 61.2% | 41 nM | 97.7% | 40.6% | > 10000 nM
COc1cc2oc(C(=O)N(CCCN3CCCCC3)c3ccccc3)c(C)c2cc1OC |  | 43.8% | 78.9% | 64.2% | 54.4% | 81.4% | 76.6% | 528 nM | 99.8% | 38.8% | 
